Source: ChEMBL document CHEMBL1221227, “Nanomolar potency pyrimido-pyrrolo-quinoxalinedione CFTR inhibitor reduces cyst size in a polycystic kidney disease model” (J Med Chem, 2009)
Active and inactive are the calls of the source. The rule behind the calls is not given here.

Key:
[1] = target: T1, Cystic fibrosis transmembrane conductance regulator (Homo sapiens, UniProt P13569); assay: Inhibition of human CFTR expressed in rat FRT cells coexpressing halide indicator YFP-H148Q assessed as inhibition of halide influx at 25 uM preincubated for 15 mins by FLIPR; assay type: cell-based
Procedure, shortened: (§1)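 FRT cells coexpressing human CFTR and YFP halide sensor, assayed 48 h after plating at confluence. After PBS washes, CFTR activated with 5 µM forskolin, 100 µM IBMX and 25 µM apigenin. Compound added 5 min later and incubated 15 min. Fluorescence read 2 s baseline, then 10 s after iodide-substituted PBS addition. Initial iodide influx rate obtained by nonlinear regression.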
Target sequence in this assay (P13569 whole entry, looked up): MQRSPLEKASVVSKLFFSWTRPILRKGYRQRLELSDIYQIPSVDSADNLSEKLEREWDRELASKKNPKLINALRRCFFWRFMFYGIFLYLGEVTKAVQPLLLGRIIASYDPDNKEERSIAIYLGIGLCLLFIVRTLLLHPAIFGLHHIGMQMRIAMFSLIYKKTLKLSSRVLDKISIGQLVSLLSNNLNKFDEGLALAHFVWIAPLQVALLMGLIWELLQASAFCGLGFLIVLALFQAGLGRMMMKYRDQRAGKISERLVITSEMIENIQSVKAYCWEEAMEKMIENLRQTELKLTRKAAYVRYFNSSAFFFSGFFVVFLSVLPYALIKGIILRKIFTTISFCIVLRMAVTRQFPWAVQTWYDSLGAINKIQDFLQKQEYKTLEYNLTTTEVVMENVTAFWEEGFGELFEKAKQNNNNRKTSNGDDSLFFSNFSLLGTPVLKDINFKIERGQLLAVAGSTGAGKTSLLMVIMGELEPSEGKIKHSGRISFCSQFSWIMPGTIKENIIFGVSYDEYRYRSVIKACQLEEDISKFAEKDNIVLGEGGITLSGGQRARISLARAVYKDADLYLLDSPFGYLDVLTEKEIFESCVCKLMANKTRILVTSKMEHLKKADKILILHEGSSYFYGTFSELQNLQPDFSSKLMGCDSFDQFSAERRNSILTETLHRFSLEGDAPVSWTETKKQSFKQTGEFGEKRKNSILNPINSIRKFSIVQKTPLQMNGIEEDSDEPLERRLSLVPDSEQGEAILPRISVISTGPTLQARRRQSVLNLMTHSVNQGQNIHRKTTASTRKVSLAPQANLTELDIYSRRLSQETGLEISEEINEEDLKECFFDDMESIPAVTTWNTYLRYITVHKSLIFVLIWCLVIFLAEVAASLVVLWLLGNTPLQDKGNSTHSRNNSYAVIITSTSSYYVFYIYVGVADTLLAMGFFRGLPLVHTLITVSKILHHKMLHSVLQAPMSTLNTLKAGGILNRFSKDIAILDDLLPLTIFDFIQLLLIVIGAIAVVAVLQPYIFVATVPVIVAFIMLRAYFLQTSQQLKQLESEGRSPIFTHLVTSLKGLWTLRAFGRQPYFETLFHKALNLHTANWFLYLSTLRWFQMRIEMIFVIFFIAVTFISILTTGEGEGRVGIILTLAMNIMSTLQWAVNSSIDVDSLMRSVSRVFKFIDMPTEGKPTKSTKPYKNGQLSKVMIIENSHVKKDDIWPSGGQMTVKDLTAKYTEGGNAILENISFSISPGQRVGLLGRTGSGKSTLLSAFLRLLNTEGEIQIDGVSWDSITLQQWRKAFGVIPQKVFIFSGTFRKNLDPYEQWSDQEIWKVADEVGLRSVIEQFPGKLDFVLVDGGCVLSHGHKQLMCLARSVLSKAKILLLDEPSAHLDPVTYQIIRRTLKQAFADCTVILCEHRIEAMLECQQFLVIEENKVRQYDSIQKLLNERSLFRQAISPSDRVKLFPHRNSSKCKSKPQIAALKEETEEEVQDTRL

[2] = target: T1, Cystic fibrosis transmembrane conductance regulator; assay: Inhibition of human CFTR expressed in rat FRT cells coexpressing halide indicator YFP-H148Q assessed as inhibition of halide influx at 5 uM preincubated for 15 mins by FLIPR; assay type: cell-based; procedure, shortened: as §1
Target sequence in this assay (P13569 whole entry, looked up): as above

Kidney [3] = assay: Reduction in cyst size in 8-Br-cAMP treated embryonic mouse kidney organ culture model of polycystic kidney disease by hematoxylin and eosin staining after 4 days; assay type: functional, tissue-based
Procedure, shortened: (§2)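 E13.5 mouse metanephroi cultured on porous inserts in defined DMEM/Ham's F-12 (insulin, transferrin, selenium, prostaglandin E, T3) at 37 °C. Medium with 100 µM 8-Br-cAMP, with or without compound, replaced every 12 h. After 4 days, cyst area fraction measured by transmission light microscopy (SE, 6–8 kidneys), or paraffin sections H&E-stained (three kidneys per condition).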

Kidney [4] = assay: Reduction in cyst expansion in 8-Br-cAMP treated embryonic mouse kidney organ culture model of polycystic kidney disease by transmission light microscopy; assay type: functional, tissue-based; procedure, shortened: as §2
[5] = target: T1, Cystic fibrosis transmembrane conductance regulator; details: FRT, 0.5 uM
Target sequence in this assay (P13569 whole entry, looked up): as above

Kidney [6] = assay: Inhibition of cyst formation in 8-Br-cAMP treated embryonic mouse kidney organ culture model of polycystic kidney disease at 2.5 uM by transmission light microscopy; assay type: functional, tissue-based
Procedure, shortened: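 E13.5 mouse metanephroi cultured on porous inserts in defined DMEM/Ham's F-12 (insulin, transferrin, selenium, prostaglandin E, T3) at 37 °C. Medium with 100 µM 8-Br-cAMP, with or without inhibitor, replaced every 12 h. After 4 days, transmission light micrographs scored as fractional kidney area occupied by cysts (6–8 kidneys, SE).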

[7] = target: T1, Cystic fibrosis transmembrane conductance regulator; details: Epithelial cell, 10 uM
Target sequence in this assay (P13569 whole entry, looked up): as above

Kidney [8] = assay: Inhibition of cyst formation in 8-Br-cAMP treated embryonic mouse kidney organ culture model of polycystic kidney disease at 0.5 uM by transmission light microscopy; assay type: functional; procedure, shortened: as §2
[9] = target: T1, Cystic fibrosis transmembrane conductance regulator; assay: Inhibition of CFTR in nonpermeabilized human bronchial epithelial cells assessed as inhibition of forskolin and IBMX-induced chloride current at by short-circuit current analysis; assay type: cell-based, Epithelial cell
Procedure, shortened: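 Ussing chamber short-circuit current in nonpermeabilized primary human bronchial epithelial cells on inserts; Krebs-bicarbonate both sides, bubbled with 5% CO2 in air, 37 °C. CFTR maximally activated by 10 µM forskolin plus 100 µM IBMX, then inhibitor added; current recorded continuously with voltage clamp.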
Target sequence in this assay (P13569 whole entry): as the sequence (P13569 whole entry, looked up) above

[10] = target: T1, Cystic fibrosis transmembrane conductance regulator; details: T84, 10 uM
Target sequence in this assay (P13569 whole entry, looked up): as above

Epithelial cell [11] = assay: Inhibition of calcium-activated chloride channel in CFTR deficient human bronchial epithelial cells assessed as inhibition of UTP-induced chloride current at 20 uM; assay type: cell-based
Procedure, shortened: (§3)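 Ussing-chamber short-circuit current in cystic fibrosis (CFTR-deficient) human bronchial epithelial cells, Krebs-bicarbonate both sides, 5% CO2 in air, 37 °C. ENaC blocked with 10 µM amiloride. Calcium-activated chloride channels stimulated with 100 µM UTP, compound added as indicated.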

Kidney [12] = assay: Inhibition of cyst formation in 8-Br-cAMP treated embryonic mouse kidney organ culture model of polycystic kidney disease at 5 uM by transmission light microscopy; assay type: functional, tissue-based; procedure, shortened: as §2
CHO-K1 [13] = assay: Effect on forskolin-induced cAMP production in CHOK1 cells at 10 uM; assay type: functional, cell-based; details: Cricetulus griseus
Procedure, shortened: (§4)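 cAMP measured in CHO-K1 cells under basal conditions and after 20 µM forskolin, with or without compound at 10 µM; SE, n = 4.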

Kidney [14] = assay: Reduction in fluid accumulation in 3 days 8-Br-cAMP treated embryonic mouse kidney organ culture model of polycystic kidney disease at 5 uM after 1 or 2 days by transmission light microscopy; assay type: functional, tissue-based
Procedure, shortened: (§5)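 E13.5 mouse metanephroi in defined organ-culture medium with 100 µM 8-Br-cAMP, changed every 12 h, 37 °C. Compound (5 µM) added at day 3 to kidneys with preformed cysts. Cyst area fraction by transmission light microscopy at day 5, six kidneys, SE.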

CHO-K1 [15] = assay: Effect on basal cAMP production in CHOK1 cells at 10 uM; assay type: functional, cell-based; details: Cricetulus griseus; procedure, shortened: as §4
Kidney [16] = assay: Reduction in size of preformed cysts in 8-Br-cAMP treated embryonic mouse kidney organ culture model of polycystic kidney disease by transmission light microscopy; assay type: functional, tissue-based; procedure, shortened: as §5
[17] = target: T1, Cystic fibrosis transmembrane conductance regulator; assay: Inhibition of human CFTR expressed in rat FRT cells assessed as inhibition of CPT-cAMP-induced apical membrane current in presence of transepithelial chloride gradient and basolateral membrane permeabilization with amphotericin B by short-circuit current analysis; assay type: cell-based
Procedure, shortened: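 FRT cells stably coexpressing human wild-type CFTR, mounted in Ussing chambers. Apical 75 mM NaCl/75 mM Na gluconate, basolateral 150 mM NaCl (pH 7.3), basolateral membrane permeabilized with 250 µg/mL amphotericin B, air-bubbled, 37 °C. CFTR activated by 100 µM CPT-cAMP, then increasing inhibitor concentrations added cumulatively. Apical current recorded continuously; dose–response, SE n = 4.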
Target sequence in this assay (P13569 whole entry): as the sequence (P13569 whole entry, looked up) above

Epithelial cell [18] = assay: Inhibition of calcium-activated chloride channel in CFTR deficient human bronchial epithelial cells assessed as inhibition of UTP-induced chloride current at 10 uM; assay type: cell-based; procedure, shortened: as §3
[19] = target: T1, Cystic fibrosis transmembrane conductance regulator; assay: Inhibition of CFTR
Procedure, shortened: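 Ussing-chamber apical membrane current in CFTR-expressing FRT cells under a chloride gradient: apical 75 mM NaCl/75 mM Na gluconate, basolateral 150 mM NaCl, pH 7.3. Basolateral membrane permeabilized with 250 µg/mL amphotericin B, air-bubbled, 37 °C. CFTR activated by 100 µM CPT-cAMP, then compound added at increasing concentrations. Dose–response, SE n = 4.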
Target sequence in this assay (P13569 whole entry): as the sequence (P13569 whole entry, looked up) above

Row | SMILES | inhibition [1] [%] | inhibition [2] [%] | other results
1 | Cc1ccc(C2Nc3cc(C)c(C)cc3-n3c(-c4ccccc4F)c4c(=O)n(C)c(=O)n(C)c4c32)o1 (stereo unspecified) | 87 | 80 | –
2 | COc1cccc(C2Nc3ccccc3-n3c(-c4ccccc4F)c4c(=O)n(C)c(=O)n(C)c4c32)c1 (stereo unspecified) | 97 | 62 | –
3 | Cc1ccccc1-c1c2c(=O)n(C)c(=O)n(C)c2c2n1-c1ccccc1NC2c1ccccc1 (stereo unspecified) | 97 | 51 | –
4 | Cn1c(=O)c2c(-c3ccccc3)n3c(c2n(C)c1=O)C(c1ccccc1F)Nc1ccccc1-3 (stereo unspecified) | 81 | 61 | –
5 | O=C(O)c1ccc(/C=C2\SC(=S)N(c3cccc(C(F)(F)F)c3)C2=O)cc1 | – | – | IC50 [19]: 300 nM
6 | Cc1ccc(C2Nc3cc(C)c(C)cc3-n3c(-c4ccccc4)c4c(=O)n(C)c(=O)n(C)c4c32)o1 (stereo unspecified) | 90 | 84 | –
7 | Cn1c(=O)c2c(-c3ccccc3F)n3c(c2n(C)c1=O)C(c1cccc(Cl)c1)Nc1ccccc1-3 (stereo unspecified) | 98 | 70 | –
8 | Cn1c(=O)c2c(-c3ccccc3)n3c(c2n(C)c1=O)C(c1cccc(F)c1F)Nc1ccccc1-3 (stereo unspecified) | 93 | 72 | –
9 | Cc1ccc(C2Nc3ccccc3-n3c(-c4ccccc4C)c4c(=O)n(C)c(=O)n(C)c4c32)o1 (stereo unspecified) | 97 | 86 | –
10 | O=C(CNc1ccc2ccccc2c1)N/N=C/c1cc(Br)c(O)c(Br)c1O | – | – | IC50 [19]: 5000 nM
11 | Cc1ccccc1-c1c2c(=O)n(C)c(=O)n(C)c2c2n1-c1ccccc1NC2c1cccc([N+](=O)[O-])c1 (stereo unspecified) | 96 | 64 | –

Second part, led by results:

Row | inhibition [1] [%] | inhibition [2] [%] | SMILES | other results
12 | 56 | 5 | COc1cc(O)ccc1C1Nc2ccccc2-n2c(-c3ccccc3)c3c(=O)n(C)c(=O)n(C)c3c21 (stereo unspecified) | –
13 | 90 | 60 | Cn1c(=O)c2c(-c3ccccc3)n3c(c2n(C)c1=O)C(c1cccc([N+](=O)[O-])c1)Nc1ccccc1-3 (stereo unspecified) | –
14 | 98 | 82 | Cc1cccc(-c2c3c(=O)n(C)c(=O)n(C)c3c3n2-c2ccccc2NC3c2ccc(C)o2)c1 (stereo unspecified) | –
15 | 97 | 87 | Cc1ccc(C2Nc3ccccc3-n3c(-c4ccccc4)c4c(=O)n(C)c(=O)n(C)c4c32)o1 (stereo unspecified) | inhibition (Kidney [3]): Active; Activity (Kidney [4]): Active; inhibition [5]: 65%; inhibition (Kidney [6]): Active; inhibition [7]: 100%; inhibition at 0.5 µM (Kidney [8]): 60%; IC50 [9]: < 1000 nM; inhibition [10]: 100%; Activity (Epithelial cell [11]): inactive; Activity (Kidney [12]): Active; Activity (CHO-K1 [13]): inactive; inhibition (Kidney [14]): Active; Activity (CHO-K1 [15]): inactive; Activity (Kidney [16]): Active; IC50 [17]: 90 nM; Activity (Epithelial cell [18]): inactive
16 | 86 | 64 | Cn1c(=O)c2c(-c3ccccc3)n3c(c2n(C)c1=O)C(c1ccc(O)cc1)Nc1ccccc1-3 (stereo unspecified) | –
17 | 100 | 46 | Cc1cccc(C2Nc3ccccc3-n3c(-c4ccccc4C)c4c(=O)n(C)c(=O)n(C)c4c32)c1 (stereo unspecified) | –
18 | 93 | 53 | Cc1cccc(-c2c3c(=O)n(C)c(=O)n(C)c3c3n2-c2ccccc2NC3c2cccc(F)c2)c1 (stereo unspecified) | –
19 | 94 | 62 | COc1cccc(C2Nc3ccccc3-n3c(-c4ccccc4C)c4c(=O)n(C)c(=O)n(C)c4c32)c1 (stereo unspecified) | –
20 | 94 | 61 | Cc1cccc(-c2c3c(=O)n(C)c(=O)n(C)c3c3n2-c2ccccc2NC3c2cccc([N+](=O)[O-])c2F)c1 (stereo unspecified) | –
21 | 99 | 80 | Cc1cc2c(cc1C)-n1c(-c3ccccc3)c3c(=O)n(C)c(=O)n(C)c3c1C(c1ccc(O)cc1)N2 (stereo unspecified) | –
22 | 94 | 71 | Cc1cccc(-c2c3c(=O)n(C)c(=O)n(C)c3c3n2-c2ccccc2NC3c2ccc(O)cc2)c1 (stereo unspecified) | –
23 | 92 | 61 | Cn1c(=O)c2c(-c3ccccc3)n3c(c2n(C)c1=O)C(c1ccccc1)Nc1ccccc1-3 (stereo unspecified) | –
24 | 80 | 67 | Cc1cccc(-c2c3c(=O)n(C)c(=O)n(C)c3c3n2-c2ccccc2NC3c2ccccc2F)c1 (stereo unspecified) | –
25 | 98 | 73 | COc1cccc(C2Nc3ccccc3-n3c(-c4cccc(C)c4)c4c(=O)n(C)c(=O)n(C)c4c32)c1 (stereo unspecified) | –
26 | 86 | 63 | COc1cccc(C2Nc3ccccc3-n3c(-c4ccccc4)c4c(=O)n(C)c(=O)n(C)c4c32)c1 (stereo unspecified) | –
